Key:
[1] = Cytotoxicity against african green monkey Vero cells after 72 hrs by MTT assay; format: cell-based; settings: chlorocebus sabaeus
Procedure, shortened: (§1)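 Vero or transformed THP-1 cells incubated with compound (0.3–300 μM) 72 h at 37 °C, 5% CO2; untreated controls. MTT read-out, formazan OD at 580 nm; % cytotoxicity = 100 × (OD control − OD treated)/OD control. CC50/CC90 by sigmoidal regression; triplicates, repeated twice. DMSO stocks 100× concentrated, diluted in medium.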

[2] = test system: Trypanosoma cruzi; assay: Antitrypanosomal activity against Trypanosoma cruzi 320I01 epimastigotes after 72 hrs by haemocytometry; format: functional, organism-based; settings: 320I01, 72 h
Procedure, shortened: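 Late-phase T. cruzi epimastigotes cultured in LIT medium with hiFCS at 28 °C; threefold serial dilutions (0.3–100 μM) for 72 h at 28 °C, untreated controls. Parasites counted in a haemocytometer; IC50/IC90 by sigmoidal regression; each concentration in triplicate, two experiments.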

[3] = Selectivity index, CC50 for african green monkey Vero cells to IC50 for Trypanosoma cruzi 320I01 epimastigote; format: functional
Procedure, shortened: (§2)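 Selectivity index computed as CC50 in Vero cells divided by IC50 against the T. cruzi stage named in the line.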

[4] = test system: Trypanosoma cruzi; assay: Antitrypanosomal activity against Trypanosoma cruzi 320I01 amastigotes infected in african green monkey Vero cells after 5 days by Giemsa staining; format: functional, organism-based; settings: 320I01, Vero, 120 h
Procedure, shortened: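 Vero cells (RPMI, 5% hiSBF, 37 °C, 5% CO2) infected 24 h with tissue-derived T. cruzi trypomastigotes at parasite:cell 10:1. Compound dilutions (top 100 μM) applied 5 days at 37 °C, 5% CO2, medium changed once at day 3. Infected cells scored per 300 cells on methanol-fixed Giemsa preparations; IC50/IC90 by sigmoidal regression; triplicates, two experiments.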

[5] = Selectivity index, CC50 for african green monkey Vero cells to IC50 for Trypanosoma cruzi 320I01 amastigotes; format: functional; procedure, shortened: as §2
[6] = test system: Leishmania chagasi; assay: Antileishmanial activity against Leishmania chagasi MHOM/BR/74/PP75 promastigotes after 72 hrs by haemocytometry; format: functional, organism-based; settings: MHOM/BR/74/PP75, 72 h
Procedure, shortened: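 Late-phase L. chagasi promastigotes, grown at 28 °C in RPMI 1640 with hemin, HEPES and 10% hiSBF, exposed to threefold serial dilutions (0.3–100 μM) for 72 h at 28 °C; untreated controls. Growth inhibition from haemocytometer counts; IC50/IC90 by sigmoidal regression; triplicates, repeated twice.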

[7] = Cytotoxicity against human THP1 cells after 72 hrs by MTT assay; format: cell-based; settings: THP-1 cells; procedure, shortened: as §1
[8] = Selectivity index, CC50 for human THP1 cells to IC50 for Leishmania chagasi MHOM/BR/74/PP75 promastigotes; format: functional, THP-1
Procedure, shortened: (§3)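 Selectivity index computed as CC50 in THP-1 cells divided by IC50 against the L. chagasi stage named in the line.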

[9] = test system: Leishmania chagasi; assay: Antileishmanial activity against Leishmania chagasi MHOM/BR/74/PP75 amastigotes infected in human THP1 cells after 5 days by Giemsa staining; format: functional, organism-based; settings: MHOM/BR/74/PP75, THP-1, 120 h
Procedure, shortened: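 THP-1 cells (RPMI, 5% hiSBF, 37 °C, 5% CO2) transformed, then infected 24 h with late-phase L. chagasi promastigotes at parasite:cell 10:1. Treated with compound dilutions (top 100 μM) 5 days at 37 °C, 5% CO2, medium changed once after 3 days. Infected cells counted per 300 cells on methanol-fixed Giemsa slides; IC50/IC90 by sigmoidal regression; triplicates, repeated twice.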

[10] = Selectivity index, CC50 for human THP1 cells to IC50 for Leishmania chagasi MHOM/BR/74/PP75 amastigotes; format: functional, THP-1; procedure, shortened: as §3

SMILES	CC50 at 72 h [1] [µM]	CC90 at 72 h [1] [µM]	IC50 [2] [µM]	IC90 [2] [µM]	Selectivity Index [3]	IC50 [4] [µM]	IC90 [4] [µM]	Selectivity Index [5]	IC50 [6] [µM]	IC90 [6] [µM]	CC50 at 72 h [7] [µM]	CC90 at 72 h [7] [µM]	Selectivity Index [8]	IC50 [9] [µM]	IC90 [9] [µM]	Selectivity Index [10]
Clc1ccccc1[C@@H]1C[C@@H]2Cc3ccccc3N1O2 (relative stereo)	111	> 300	19.4	57.8	5.71	> 100	> 100	>1	25.1	> 100	110	211	4.37	> 100	> 100	>1
Cc1ccc2c(c1)C[C@H]1C[C@@H](c3ccccc3Cl)N2O1 (relative stereo)	50.2	> 300	14.3	30.4	3.51	51.9	> 100	0.96	41.7	49.5	66.8	109	1.6	> 100	> 100	>0.66
Clc1ccc2c(c1)C[C@H]1C[C@@H](c3ccccc3Cl)N2O1 (relative stereo)	109	> 300	17.6	43.9	6.17	> 100	> 100	>1	51.3	> 100	> 300	> 300	>5	> 100	> 100	>3
Fc1ccccc1[C@@H]1C[C@@H]2Cc3cc(Cl)ccc3N1O2 (relative stereo)	123	> 300	18.9	38.1	6.51	> 100	> 100	>1	23.8	67.3	> 300	> 300	>12	> 100	> 100	>3
Clc1cccc(Cl)c1[C@@H]1C[C@@H]2Cc3ccccc3N1O2 (relative stereo)	> 300	> 300	> 100	> 100	>3	> 100	> 100	>3	> 100	> 100	> 300	> 300	>3	> 100	> 100	>3
Fc1cccc(Cl)c1[C@@H]1C[C@@H]2Cc3ccccc3N1O2 (relative stereo)	> 300	> 300	17.7	> 100	>17	> 100	> 100	>3	> 100	> 100	> 300	> 300	>3	> 100	> 100	>3
Fc1ccccc1[C@@H]1C[C@@H]2Cc3ccccc3N1O2 (relative stereo)	> 300	> 300	> 100	> 100	>3	58.6	96.4	>5	40.5	47	200	> 300	4.93	> 100	> 100	>2
Clc1ccc2c(c1)C[C@H]1C[C@@H](c3c(Cl)cccc3Cl)N2O1 (relative stereo)	57	> 295	> 100	> 100	>0.56	> 98.2	> 98.2	>0.58	71	> 100	> 295	> 295	4.15	> 98.2	> 98.2	>3
Fc1cccc(Cl)c1[C@@H]1C[C@@H]2Cc3cc(Cl)ccc3N1O2 (relative stereo)	> 300	> 300	48.1	> 100	>6	> 100	> 100	>3	> 100	> 100	> 300	> 300	>3	> 100	> 100	>3
O[C@@H]1Cc2ccccc2N[C@H](c2ccccc2)C1 (relative stereo)	> 300	> 300	31.8	> 100	>9	> 100	> 100	>3	> 100	> 100	> 300	> 300	>3	> 100	> 100	>3
O[C@@H]1Cc2cc(OC(F)(F)F)ccc2N[C@H](c2ccccc2)C1 (relative stereo)	124	263	26.6	60.4	4.64	> 100	> 100	>1	35.5	43.2	104	> 300	2.92	> 100	> 100	>1
Cc1ccc([C@@H]2C[C@@H]3Cc4cc(C)ccc4N2O3)cc1 (relative stereo)	208	> 300	23.2	85.4	8.97	45.3	90	4.6	99	> 100	74	126	0.75	> 100	> 100	>0.74
Clc1ccc([C@@H]2C[C@@H]3Cc4cc(Cl)ccc4N2O3)cc1 (relative stereo)	> 300	> 300	15	> 100	>20	> 100	> 100	>3	33.2	50.1	> 300	> 300	>9	> 100	> 100	>3
Clc1ccc2c(c1)C[C@H]1C[C@@H](c3ccc(Br)cc3)N2O1 (relative stereo)	> 300	> 287	30.1	> 100	>10	60.6	> 95.4	>4	32.5	42.2	236	> 287	7.24	> 95.4	> 95.4	>2
Fc1ccc2c(c1)C[C@H]1C[C@@H](c3ccc(Cl)cc3)N2O1 (relative stereo)	> 300	> 300	35.4	85.8	>8	40.2	104	>7	35.2	41.8	> 300	> 300	>8	> 100	> 100	>3

From ChEMBL document CHEMBL1177650, “Synthesis, structural elucidation and in vitro antiparasitic activity against Trypanosoma cruzi and Leishmania chagasi parasites of novel tetrahydro-1-benzazepine derivatives” (Bioorg Med Chem, 2010)
